Data published in ChEMBL document CHEMBL1275595, “Antimicrobial activity of a halocidin-derived peptide resistant to attacks by proteases” (2010).
Values after ≈ are worked out from the molar mass of the structure shown. Active and inactive are the calls of the source. The calls are words filed in the database; no cut-off is given here. Bridge positions count the residues as written; N and C are the ends. Square brackets hold non-standard residues; d marks the D form. Peptide text beside a SMILES is read from it. I, II: the chains in the order shown. Nva(4-oxo) = CC(=O)C[C@H](N)C(=O)O

What was measured:
[1] = system: Citrobacter freundii; test: Antimicrobial activity against Citrobacter freundii KCTC 2359 after 18 hrs by broth dilution method; assay type: functional; conditions: KCTC 2359, 18 h
Summary of the method: (§1)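 Broth microdilution following CLSI recommendations. Bacteria were grown overnight to stationary phase in Mueller-Hinton broth, then diluted in fresh MHB to 2 × 10^5 CFU/ml. Peptide or antibiotic stocks of 640 μg/ml in 0.01% acetic acid were serially 2-fold diluted to 10 μg/ml, and each was added to the bacterial suspension at 11 μl per 100 μl. Plates were incubated 18 h at 37°C. MIC was taken as the lowest concentration giving no visible turbidity, in triplicate.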

[2] = system: Pseudomonas aeruginosa; test: Antimicrobial activity against multidrug-resistant Pseudomonas aeruginosa CCARM 2161 after 18 hrs by broth dilution method; assay type: functional; conditions: CCARM 2161, 18 h
Summary of the method: (§2)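 Broth dilution per CLSI. Bacteria were grown overnight to stationary phase in Mueller-Hinton broth and diluted in fresh MHB to 2 × 10^5 CFU/ml. Stocks at 640 μg/ml in 0.01% acetic acid were 2-fold serially diluted to 10 μg/ml, and 11 μl was added to 100 μl of bacteria. After 18 h at 37°C, MIC was the lowest concentration with no visible turbidity. Run in triplicate.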

[3] = system: Escherichia coli; test: Antimicrobial activity against Escherichia coli KCTC 1039 after 18 hrs by broth dilution method; assay type: functional; conditions: KCTC 1039, 18 h; summary of the method: as §1
[4] = system: Enterococcus faecium; test: Antimicrobial activity against vancomycin-resistant Enterococcus faecium CCARM 5028 after 18 hrs by broth dilution method; assay type: functional; conditions: CCARM 5028, 18 h; summary of the method: as §2
[5] = system: Salmonella enterica; test: Antimicrobial activity against Salmonella enterica KCTC 2930 after 18 hrs by broth dilution method; assay type: functional; conditions: KCTC 2930, 18 h; summary of the method: as §1
[6] = system: Klebsiella oxytoca; test: Antimicrobial activity against Klebsiella oxytoca KCTC 1686 after 18 hrs by broth dilution method; assay type: functional; conditions: KCTC 1686, 18 h; summary of the method: as §1
[7] = system: Micrococcus luteus; test: Antimicrobial activity against Micrococcus luteus KCTC 9341 after 18 hrs by broth dilution method; assay type: functional; conditions: KCTC 9341, 18 h; summary of the method: as §1
[8] = system: Listeria monocytogenes; test: Antimicrobial activity against Listeria monocytogenes KCTC 19111 after 18 hrs by broth dilution method; assay type: functional; conditions: KCTC 19111, 18 h; summary of the method: as §1
[9] = system: Bacillus subtilis; test: Antimicrobial activity against Bacillus subtilis KCTC 2213 after 18 hrs by broth dilution method; assay type: functional; conditions: KCTC 2213, 18 h; summary of the method: as §1
[10] = system: Staphylococcus aureus; test: Antimicrobial activity against methicillin-resistant Staphylococcus aureus CCARM 3696 after 18 hrs by broth dilution method; assay type: functional; conditions: CCARM 3696, 18 h; summary of the method: as §2
[11] = system: Staphylococcus aureus; test: Antimicrobial activity against methicillin-resistant Staphylococcus aureus CCARM 3696 by radial diffusion assay incubated with trypsin; assay type: functional, organism-based
[12] = system: Staphylococcus aureus; test: Antimicrobial activity against methicillin-resistant Staphylococcus aureus CCARM 3696 by radial diffusion assay incubated with chymotrypsin; assay type: functional, organism-based

Row | SMILES | MIC [1] | MIC [2] | MIC [3] | MIC [4] | MIC [5] | MIC [6] | MIC [7] | MIC [8] | MIC [9] | MIC [10] | Activity [11] | Activity [12]
1 | CO/N=C(\C(=O)N[C@@H]1C(=O)N2C(C(=O)O)=C(CSc3nc(=O)c(O)nn3C)CS[C@H]12)c1csc(N)n1 [CEFTRIAXONE] | 2 µg/mL (≈ 3.61 µM) | > 64 µg/mL | < 1 µg/mL | > 64 µg/mL | 4 µg/mL (≈ 7.21 µM) | < 1 µg/mL | 16 µg/mL (≈ 28.9 µM) | < 1 µg/mL | < 1 µg/mL | > 64 µg/mL |  | 
2 | CC(C)C[C@H](NC(=O)CNC(=O)[C@H](Cc1cnc[nH]1)NC(=O)[C@H](Cc1cnc[nH]1)NC(=O)[C@H](CC(C)C)NC(=O)[C@H](CC(C)C)NC(=O)[C@H](C)NC(=O)[C@H](CC(N)=O)NC(=O)[C@H](CC(C)C)NC(=O)[C@H](Cc1c[nH]c2ccccc12)NC(=O)[C@@H](N)CCCCN)C(=O)N[C@@H](CC(N)=O)C(=O)N[C@@H](CSSC[C@H](NC(=O)[C@H](CC(N)=O)NC(=O)[C@H](CC(C)C)NC(=O)CNC(=O)[C@H](Cc1cnc[nH]1)NC(=O)[C@H](Cc1cnc[nH]1)NC(=O)[C@H](CC(C)C)NC(=O)[C@H](CC(C)C)NC(=O)[C@H](C)NC(=O)[C@H](CC(N)=O)NC(=O)[C@H](CC(C)C)NC(=O)[C@H](Cc1c[nH]c2ccccc12)NC(=O)[C@@H](N)CCCCN)C(=O)N[C@@H](C)C(=O)N[C@@H](CCCCN)C(=O)NCC(=O)N[C@H](C(=O)N[C@@H](CC(C)C)C(=O)N[C@@H](C)C(N)=O)C(C)C)C(=O)N[C@@H](C)C(=O)N[C@@H](CCCCN)C(=O)O (I: H-KWLNALLHHGLNCAKGVLA-NH2 / II: H-KWLNALLHHGLNCAK-OH; disulfide I:13-II:13) |  |  |  |  |  |  |  |  |  |  | Active | 
3 | CC(C)C[C@H](NC(=O)CNC(=O)[C@H](Cc1cnc[nH]1)NC(=O)[C@H](Cc1cnc[nH]1)NC(=O)[C@H](CC(C)C)NC(=O)[C@H](CC(C)C)NC(=O)[C@H](C)N)C(=O)N[C@@H](CC(N)=O)C(=O)N[C@@H](CSSC[C@H](NC(=O)[C@H](CC(N)=O)NC(=O)[C@H](CC(C)C)NC(=O)CNC(=O)[C@H](Cc1cnc[nH]1)NC(=O)[C@H](Cc1cnc[nH]1)NC(=O)[C@H](CC(C)C)NC(=O)[C@H](CC(C)C)NC(=O)[C@H](C)NC(=O)[C@H](CC(N)=O)NC(=O)[C@H](CC(C)C)NC(=O)[C@H](Cc1c[nH]c2ccccc12)NC(=O)[C@@H](N)CCCCN)C(=O)N[C@@H](C)C(=O)N[C@@H](CCCCN)C(=O)NCC(=O)N[C@H](C(=O)N[C@@H](CC(C)C)C(=O)N[C@@H](C)C(N)=O)C(C)C)C(=O)N[C@@H](C)C(=O)N[C@@H](CCCCN)C(=O)NCC(=O)N[C@H](C(=O)N[C@@H](CC(C)C)C(=O)N[C@@H](C)C(N)=O)C(C)C (I: H-KWLNALLHHGLNCAKGVLA-NH2 / II: H-ALLHHGLNCAKGVLA-NH2; disulfide I:13-II:9) | 8 µg/mL (≈ 2.24 µM) | 8 µg/mL (≈ 2.24 µM) | 4 µg/mL (≈ 1.12 µM) | 4 µg/mL (≈ 1.12 µM) | 4 µg/mL (≈ 1.12 µM) | 4 µg/mL (≈ 1.12 µM) | 8 µg/mL (≈ 2.24 µM) | 4 µg/mL (≈ 1.12 µM) | 4 µg/mL (≈ 1.12 µM) | 8 µg/mL (≈ 2.24 µM) |  | 
4 | CC(=O)C[C@H](NC(=O)[C@H](CC(C)C)NC(=O)CNC(=O)[C@H](Cc1cnc[nH]1)NC(=O)[C@H](Cc1cnc[nH]1)NC(=O)[C@H](CC(C)C)NC(=O)[C@H](CC(C)C)NC(=O)[C@H](C)NC(=O)[C@H](CC(N)=O)NC(=O)[C@H](CC(C)C)NC(=O)[C@@H](N)Cc1c[nH]c2ccccc12)C(=O)N[C@@H](CSSC[C@H](NC(=O)[C@H](CC(N)=O)NC(=O)[C@H](CC(C)C)NC(=O)CNC(=O)[C@H](Cc1cnc[nH]1)NC(=O)[C@H](Cc1cnc[nH]1)NC(=O)[C@H](CC(C)C)NC(=O)[C@H](CC(C)C)NC(=O)[C@H](C)NC(=O)[C@H](CC(N)=O)NC(=O)[C@H](CC(C)C)NC(=O)[C@@H](N)Cc1c[nH]c2ccccc12)C(=O)N[C@@H](C)C(=O)N[C@@H](CCCCN)C(=O)O)C(=O)N[C@@H](C)C(=O)N[C@@H](CCCCN)C(=O)O (I: H-WLNALLHHGL[Nva(4-oxo)]CAK-OH / II: H-WLNALLHHGLNCAK-OH; disulfide I:12-II:12) |  |  |  |  |  |  |  |  |  |  | inactive | 
5 | CC(C)C[C@H](NC(=O)CNC(=O)[C@H](Cc1cnc[nH]1)NC(=O)[C@H](Cc1cnc[nH]1)NC(=O)[C@H](CC(C)C)NC(=O)[C@H](CC(C)C)NC(=O)[C@H](C)NC(=O)[C@H](CC(N)=O)NC(=O)[C@H](CC(C)C)NC(=O)[C@H](Cc1c[nH]c2ccccc12)NC(=O)[C@@H](N)CCCCN)C(=O)N[C@@H](CC(N)=O)C(=O)N[C@@H](CSSC[C@H](NC(=O)[C@H](CC(N)=O)NC(=O)[C@H](CC(C)C)NC(=O)CNC(=O)[C@H](Cc1cnc[nH]1)NC(=O)[C@@H](N)Cc1cnc[nH]1)C(=O)N[C@@H](C)C(=O)N[C@@H](CCCCN)C(=O)NCC(=O)N[C@H](C(=O)N[C@@H](CC(C)C)C(=O)N[C@@H](C)C(N)=O)C(C)C)C(=O)N[C@@H](C)C(=O)N[C@@H](CCCCN)C(=O)NCC(=O)N[C@H](C(=O)N[C@@H](CC(C)C)C(=O)N[C@@H](C)C(N)=O)C(C)C (I: H-KWLNALLHHGLNCAKGVLA-NH2 / II: H-HHGLNCAKGVLA-NH2; disulfide I:13-II:6) |  |  |  |  |  |  |  |  |  |  |  | Active
6 | C[C@H]1[C@H](NC(=O)/C(=N\OC(C)(C)C(=O)O)c2csc(N)n2)C(=O)N1S(=O)(=O)O [AZTREONAM] | 4 µg/mL (≈ 9.19 µM) | 8 µg/mL (≈ 18.4 µM) | < 1 µg/mL | > 64 µg/mL | > 64 µg/mL | < 1 µg/mL | > 64 µg/mL | < 1 µg/mL | > 64 µg/mL | > 64 µg/mL |  | 
